Legend:
[1] = molecular target: p53-Cluc fusion protein (UniProt P04637+P08659, D436G/I423L/L530R); assay: p53-Cluc luciferase fragment complementation DNA-binding assay; type: biochemical; conditions: read-out: IC50, inhibition of p53 sequence-specific DNA binding in vitro
Procedure, shortened: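 The cell-free reaction used crude E. coli BL21(DE3) extracts: ZF1-Nluc plus p53-Cluc, each expressed from pET-28b with 1 mM IPTG and 0.1 mM ZnCl2 at 18 °C for 18 h. DNA was 50 ng plasmid carrying 12 paired ZF1/p53 sites. Buffer was 100 mM potassium phosphate pH 7.8, 1 mM ZnCl2, 5% glycerol, 1 mM DTT. After 35 min at 32 °C, luciferin/ATP substrate was added, 10 min at 23 °C, then luminescence read. Three experiments.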

[2] = molecular target: T1, p53 (Homo sapiens, UniProt P04637); assay: ZF1-Nluc/ZF2-Cluc DNA-binding competition assay; type: biochemical; conditions: at low micromolar concentrations
[3] = molecular target: p63γ (Homo sapiens, UniProt Q9H3D4); assay: ZF1-Nluc/ZF2-Cluc DNA-binding competition assay, p63γ; type: biochemical; conditions: at low micromolar concentrations
[4] = molecular target: p73β (Homo sapiens, UniProt O15350); assay: ZF1-Nluc/ZF2-Cluc DNA-binding competition assay, p73β; type: biochemical; conditions: at low micromolar concentrations
[5] = molecular target: T2, TCF1 (Homo sapiens, UniProt P36402); assay: TCF1-specific zinc finger competition assay; type: biochemical
[6] = molecular target: T1, p53; assay: Biotinylated oligonucleotide pull down assay, p53 western blot; type: biochemical; conditions: for Inhibition of p53 DNA binding in oligonucleotide pull down: full-length p53
Procedure, shortened: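 Pull-down: p53 (~0.1 μl E. coli lysate, 100 ng) with 2 μg poly(dI-dC) and 100 ng biotinylated duplex oligo carrying the p53 site, in Tris pH7.2/150 mM NaCl DNA-binding buffer, 30 min at 4 °C. Captured on streptavidin magnetic beads 30 min at 4 °C, washed three times, boiled, p53 western blot. Pre-treated bead-bound FLAG-p53: 10 μM, 30 min, washed 3 min or 3 h, FLAG-peptide eluted.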

[7] = molecular target: T2, TCF1; assay: Biotinylated oligonucleotide pull down assay, FLAG-TCF1; type: biochemical
[8] = molecular target: zinc finger proteins (ZF1-Nluc/ZF2-Cluc complementation) (Photinus pyralis, UniProt P08659, D436G/I423L/L530R); assay: ZF1-Nluc/ZF2-Cluc complementation in the absence of p53; type: biochemical
[9] = molecular target: T1, p53; assay: ChIP of p53 at target promoters in U2OS cells; type: cell-based
Procedure, shortened: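 U2OS cells in DMEM/10% FBS, given test compound alone or with IR for 4 h. Chromatin immunoprecipitation with DO-1 anti-p53. Precipitated DNA quantified by SYBR Green real-time PCR with primers for the p21 and MDM2 promoters.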

[10] = test system: p53 target genes (p21, MDM2, PUMA) in U2OS cells; assay: Western blot / RT-PCR of p53 level and target genes in U2OS cells; type: cell-based, human
[11] = molecular target: p63γ-A167P (Homo sapiens, UniProt Q9H3D4, A206P); assay: ChIP of p63γ-A167P temperature-sensitive mutant; type: cell-based; conditions: 32 °C
Procedure, shortened: (§1)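 ChIP by standard procedure, read by SYBR Green real-time PCR of target promoters. Antibodies: anti-HA tag (C29F4) for p63, p73 and c-MYC; KH95 for E2F1.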

[12] = molecular target: p73β-A156I (Homo sapiens, UniProt O15350, A156I); assay: ChIP of p73β-A156I temperature-sensitive mutant; type: cell-based; conditions: 32 °C
Procedure, shortened: as §1

[13] = molecular target: E2F1 (Homo sapiens, UniProt Q01094); assay: ChIP of E2F1-ER fusion protein; type: cell-based; conditions: tamoxifen-regulated E2F1-ER fusion protein
Procedure, shortened: as §1

[14] = molecular target: c-Myc (Homo sapiens, UniProt P01106); assay: ChIP of transiently expressed c-Myc; type: cell-based
Procedure, shortened: as §1

[15] = molecular target: T1, p53; assay: p53-responsive luciferase reporter assay in transfected H1299 cells; type: cell-based; conditions: 6 h treatment
Procedure, shortened: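 H1299 cells (p53-null; 50,000/well) transfected 24 h by lipofection with 20 ng BP100-luciferase reporter, 5 ng CMV-lacZ and 0.2 ng CMV-p53. Then 6 h test compound. Activity expressed as luciferase/β-galactosidase ratio.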

[16] = test system: Foxo1; assay: Foxo1-responsive luciferase reporter assay in transfected H1299 cells; type: cell-based; conditions: 6 h treatment
Procedure, shortened: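 H1299 cells (50,000/well) lipofected for 24 h with 20 ng 3IRS-luciferase Foxo1 reporter, 5 ng CMV-lacZ and 10 ng CMV-Foxo1, then exposed to compound for 6 h. Readout: luciferase normalised to β-galactosidase activity.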

[17] = test system: MDM2-mediated ubiquitination of p53; assay: In vivo ubiquitination assay in H1299 cells; type: cell-based; conditions: H1299, 5 h treatment
Procedure, shortened: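 H1299 cells co-transfected (PEI, 36 h) with 2 μg His6-ubiquitin, 0.2 μg p53 and 2 μg MDM2 plasmids, then treated 5 h. Lysed in 6 M guanidinium buffer, bound to Ni-NTA 16 h at 23 °C, washed with urea buffers (pH8.0 then 6.3). Imidazole/SDS elution 20 min at 23 °C, DO-1 western blot.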

[18] = molecular target: FLAG-p53-94-312 DNA-binding domain (Homo sapiens, UniProt P04637); assay: Differential scanning fluorimetry; conditions: 100 μM compound, 4.5 μM protein
Procedure, shortened: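 FLAG-p53 94–312 expressed in E. coli (pET-28b), purified on M2 beads and FLAG-peptide eluted. DSF with 4.5 μM protein, 100 μM test compound and 5× SYPRO Orange in 50 mM HEPES pH7.4, 150 mM NaCl, 2 mM DTT, 2% DMSO. Heated 25→95 °C at 1 °C/min, read every 0.5 °C at 610 nm, quadruplicate. ΔTm taken against DMSO wells.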

[19] = molecular target: TAF1 bromodomain 2 (aa 1501–1635) (Homo sapiens, UniProt P21675); assay: Differential scanning fluorimetry; type: binding; conditions: 100 μM compound, 4.5 μM protein
Procedure, shortened: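 TAF1 second bromodomain (residues 1501–1635) purified by Ni-NTA and size exclusion. Thermal shift with 4.5 μM protein, 100 μM compound and 5× SYPRO Orange in HEPES pH7.4/150 mM NaCl/2 mM DTT/2% DMSO. Ramp 25–95 °C at 1 °C/min, fluorescence at 610 nm every 0.5 °C, four replicates. ΔTm relative to DMSO reference.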

[20] = test system: Primary mouse thymocytes; assay: Primary mouse thymocytes, radiation-induced apoptosis and viability; type: cell-based
[21] = test system: C57BL/6 mice; assay: Radiation toxicity in mice; type: in vivo, mouse
[22] = molecular target: T1, p53; assay: Trypsin digestion sensitivity of p53; type: biochemical
[23] = molecular target: T1, p53; assay: Glutaraldehyde crosslinking of p53 in H1299 extract; type: biochemical; conditions: 10 μM NSC194598
Procedure, shortened: (§2)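 H1299 cells transiently transfected with pcDNA3 FLAG-tagged wild-type or mutant p53 were lysed in HEPES buffer (50 mM HEPES pH 8.0, 5 mM EDTA, 150 mM NaCl, 0.5% NP-40, protease inhibitors) and spun to clear. Lysate was held with 10 μM test compound for 20 min at 23 °C. It was then crosslinked with 0.01–0.1% glutaraldehyde for 5 min at 23 °C and quenched with Tris-HCl pH 8.0 to 100 mM. Monomer, dimer and tetramer were read by western blot (FL393).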

[24] = molecular target: p53 (Homo sapiens, UniProt P04637, R175H); assay: as above; type: biochemical; conditions: 10 μM NSC194598
Procedure, shortened: as §2

[25] = molecular target: T1, p53; assay: In vitro oligomer formation of HA-p53 and FLAG-p53; type: biochemical
[26] = test system: H1299-p53-A138V cells; assay: Western blot in H1299-p53-A138V temperature-sensitive cells; type: cell-based; conditions: activated at 32 °C, 8 h
Procedure, shortened: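 H1299 (p53-null) cells stably carrying temperature-sensitive p53-A138V were grown in DMEM with 10% FBS. They were kept at 39 °C or shifted to 32 °C with test compound for 8 h. Cells were lysed in 50 mM Tris-HCl pH 8.0, 5 mM EDTA, 150 mM NaCl, 0.5% NP-40 and protease inhibitors. p53 and target genes were resolved by SDS-PAGE and western blot.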

[27] = test system: SJSA cells; assay: Western blot in SJSA cells; type: cell-based; conditions: 5–20 μM
Procedure, shortened: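 SJSA cells (MDM2-amplified) were co-treated with the MDM2 inhibitor Nutlin and test compound for 32 h. Lysis was in NP-40/Tris buffer with protease inhibitors, followed by SDS-PAGE and western blot for p53 level and target-gene induction, including p21.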

[28] = test system: HCT116-p53−/− cells; assay: Western blot in HCT116-p53−/− cells; type: cell-based
[29] = test system: G-quadruplex DNA structures; conditions: cited from earlier work
[30] = test system: RET oncogene; conditions: cited from earlier work
[31] = molecular target: full-length luciferase (Photinus pyralis, UniProt P08659); assay: Full-length luciferase activity; type: biochemical, Firefly
[32] = U2OS, compound alone, 10, 20 μM

T2 sequence (P36402 whole entry): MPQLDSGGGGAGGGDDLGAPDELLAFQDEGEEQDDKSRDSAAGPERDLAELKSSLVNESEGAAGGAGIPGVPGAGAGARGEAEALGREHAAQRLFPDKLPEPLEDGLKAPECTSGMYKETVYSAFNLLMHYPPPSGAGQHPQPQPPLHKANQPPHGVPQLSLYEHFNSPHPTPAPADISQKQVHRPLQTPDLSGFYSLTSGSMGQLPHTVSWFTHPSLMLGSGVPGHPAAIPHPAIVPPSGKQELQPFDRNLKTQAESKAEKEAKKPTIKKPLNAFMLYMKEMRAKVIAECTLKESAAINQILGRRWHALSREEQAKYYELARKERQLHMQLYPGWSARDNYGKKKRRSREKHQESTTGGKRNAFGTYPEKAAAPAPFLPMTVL
Chain of c-Myc (P01106 whole entry): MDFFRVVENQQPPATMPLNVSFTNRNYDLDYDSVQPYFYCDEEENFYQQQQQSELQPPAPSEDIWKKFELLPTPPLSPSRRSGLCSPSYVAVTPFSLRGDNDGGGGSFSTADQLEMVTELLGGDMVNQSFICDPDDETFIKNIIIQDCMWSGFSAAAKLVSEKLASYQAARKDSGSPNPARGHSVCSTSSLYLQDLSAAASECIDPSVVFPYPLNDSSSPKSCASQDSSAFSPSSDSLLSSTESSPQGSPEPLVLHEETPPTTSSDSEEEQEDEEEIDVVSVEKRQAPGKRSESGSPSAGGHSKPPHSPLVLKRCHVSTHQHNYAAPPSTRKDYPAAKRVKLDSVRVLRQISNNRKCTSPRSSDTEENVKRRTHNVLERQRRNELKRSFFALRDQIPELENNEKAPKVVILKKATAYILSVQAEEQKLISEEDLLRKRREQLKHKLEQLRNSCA
Chain of c-Myc (P61244 whole entry partner): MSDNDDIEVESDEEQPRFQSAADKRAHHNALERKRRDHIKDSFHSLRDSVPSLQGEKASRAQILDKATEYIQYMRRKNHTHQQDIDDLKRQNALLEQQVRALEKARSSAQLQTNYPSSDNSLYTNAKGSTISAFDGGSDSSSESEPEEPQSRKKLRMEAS
Chain of p73β-A156I (O15350 1-499 isoform O15350-2 A156I): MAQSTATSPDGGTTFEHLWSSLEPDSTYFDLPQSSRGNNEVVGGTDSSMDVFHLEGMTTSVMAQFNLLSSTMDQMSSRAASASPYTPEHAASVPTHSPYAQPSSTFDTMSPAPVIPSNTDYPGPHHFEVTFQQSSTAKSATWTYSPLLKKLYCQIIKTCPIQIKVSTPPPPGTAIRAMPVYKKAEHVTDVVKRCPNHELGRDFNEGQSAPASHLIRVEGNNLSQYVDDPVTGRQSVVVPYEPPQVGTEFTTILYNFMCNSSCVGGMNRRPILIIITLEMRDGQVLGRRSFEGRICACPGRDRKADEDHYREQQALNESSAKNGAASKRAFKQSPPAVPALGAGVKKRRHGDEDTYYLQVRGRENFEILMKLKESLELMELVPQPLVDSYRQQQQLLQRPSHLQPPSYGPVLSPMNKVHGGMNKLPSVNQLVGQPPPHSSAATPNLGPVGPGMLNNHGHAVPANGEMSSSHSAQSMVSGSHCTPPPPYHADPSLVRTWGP
Chain of TAF1 bromodomain 2 (aa 1501–1635) (P21675 1522-1656): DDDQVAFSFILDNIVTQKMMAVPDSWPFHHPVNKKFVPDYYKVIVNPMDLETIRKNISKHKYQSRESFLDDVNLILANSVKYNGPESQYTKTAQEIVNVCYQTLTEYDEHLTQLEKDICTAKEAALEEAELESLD
Chain of p63γ-A167P (Q9H3D4 40-487 isoform Q9H3D4-5 A206P limits assumed): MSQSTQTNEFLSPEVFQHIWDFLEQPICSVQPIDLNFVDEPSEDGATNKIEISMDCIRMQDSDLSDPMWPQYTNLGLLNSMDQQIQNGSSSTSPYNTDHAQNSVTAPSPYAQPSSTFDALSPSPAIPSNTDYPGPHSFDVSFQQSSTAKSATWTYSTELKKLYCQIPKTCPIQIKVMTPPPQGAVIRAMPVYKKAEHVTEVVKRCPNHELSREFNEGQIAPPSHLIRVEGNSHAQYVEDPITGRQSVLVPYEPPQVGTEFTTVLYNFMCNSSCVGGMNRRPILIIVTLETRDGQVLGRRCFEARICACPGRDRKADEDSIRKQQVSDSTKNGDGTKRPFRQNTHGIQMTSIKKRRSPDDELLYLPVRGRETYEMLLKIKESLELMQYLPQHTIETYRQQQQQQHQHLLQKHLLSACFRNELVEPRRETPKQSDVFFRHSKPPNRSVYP
Chain of p63γ (Q9H3D4 40-487 isoform Q9H3D4-5 limits assumed): as the sequence (Q9H3D4 40-487 isoform Q9H3D4-5 A206P limits assumed) above, with P167A counted along it
Chain of E2F1 (Q01094 whole entry, the tested form may be a part): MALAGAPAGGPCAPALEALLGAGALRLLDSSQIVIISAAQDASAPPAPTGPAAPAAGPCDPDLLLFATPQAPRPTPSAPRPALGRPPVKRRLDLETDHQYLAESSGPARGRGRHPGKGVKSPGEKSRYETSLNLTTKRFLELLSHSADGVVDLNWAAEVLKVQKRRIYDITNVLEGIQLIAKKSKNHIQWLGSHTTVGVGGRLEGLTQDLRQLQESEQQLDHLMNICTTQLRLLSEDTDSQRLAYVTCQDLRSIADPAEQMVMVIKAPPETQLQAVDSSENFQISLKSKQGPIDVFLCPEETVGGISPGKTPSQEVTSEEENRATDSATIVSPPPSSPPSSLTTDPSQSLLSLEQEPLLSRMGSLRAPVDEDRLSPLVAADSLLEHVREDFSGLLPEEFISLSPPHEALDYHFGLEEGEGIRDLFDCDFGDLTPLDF
Chain of p73β (O15350 1-499 isoform O15350-2, species assumed): as the sequence (O15350 1-499 isoform O15350-2 A156I) above, with I156A counted along it

## [O-][n+]1c(CN2CCCCC2)nc2cccc3c2c1-c1ccccc1-3 [NSC194598]
[1]
  IC50: 180 nM
[2]
  Inhibition of p53 DNA binding in competition assay: inhibited
[3]
  Inhibition of p63γ DNA binding in competition assay: inhibited
[4]
  Inhibition of p73β DNA binding in competition assay: inhibited
[5]
  Effect on TCF1 competition with zinc finger protein: without effect
[6]; 2.5 μM NSC194598
  Inhibition of DNA binding of p53 DNA-binding domain (90–312) (pull down): still showed inhibition
  Inhibition of DNA binding of p53 deletion mutant 1–360 (pull down): strongly inhibited
  Inhibition of DNA binding of p53 deletion mutant 90–393 (pull down): strongly inhibited
[6]; 10 μM for 30 min, wash 3 min
  DNA binding of compound-treated FLAG-p53 after short wash: did not bind DNA
[6]; 10 μM for 30 min, wash 3 h
  DNA binding of compound-treated FLAG-p53 after extensive wash: regained DNA-binding activity
[6]
  Inhibition of p53 DNA binding in oligonucleotide pull down: inhibited p53 DNA binding
[7]
  Inhibition of TCF1 DNA binding in oligonucleotide pull down: did not inhibit
[8]
  Effect on ZF1-Nluc/ZF2-Cluc complementation readout: did not stimulate readout
[9]; [32]
  p53 occupancy at the p21 promoter (ChIP), compound alone: increased p53 occupancy
[9]; irradiated U2OS cells, 4 hrs
  p53 occupancy at p21 and MDM2 promoters (ChIP): reduced p53 occupancy
[10]; MDM2 inhibitor Nutlin or doxorubicin
  p21 induction after p53 activation by Nutlin and doxorubicin: inhibited p21 induction
[10]; U2OS after irradiation
  p21, MDM2, PUMA protein and mRNA expression: inhibition of p21, MDM2, PUMA protein and mRNA expression
[10]; U2OS, 40 μM
  p53 target gene expression, compound alone at 40 μM: decline in p53 target gene expression
[10]; U2OS, 4 h treatment
  Decrease of MDM2/p53 ratio: ~ 50%
[10]; [32]
  p53 level and target genes p21 and MDM2, compound alone: caused p53 accumulation and upregulation of target genes p21 and MDM2
[10]; compound alone
  p53 mRNA level: no increase in p53 mRNA level
  γH2AX and p53 Ser15 phosphorylation (DNA damage): no increase of γH2AX or p53 Ser15 phosphorylation
[11]
  In vivo DNA binding by p63γ-A167P (ChIP): inhibited
[12]
  In vivo DNA binding by p73β-A156I (ChIP): inhibited
[13]
  DNA binding of E2F1 (ChIP): did not inhibit
[14]
  DNA binding of c-Myc (ChIP): did not inhibit
[15]
  p53 activation of p53-responsive luciferase reporter: inhibited
[16]
  Foxo1 activation of its luciferase reporter: did not inhibit
[17]
  MDM2-mediated ubiquitination of p53: had no effect
[18]
  Increase in melting temperature (ΔTm) of FLAG-94-312: 0.5 °C
[19]
  Effect on melting temperature of TAF1 bromodomain 2: did not affect
[20]; 1 μM or higher, with IR
  p53 level in irradiated thymocytes: reduced p53 level
[20]; 0.5–10 μM, 6 h, dose-dependent
  PARP and Caspase 3 cleavage after IR: blocked PARP and Caspase 3 cleavage
[20]; 20 hours after 5 Gy IR, 5 μM
  Thymocyte viability after IR (trypan blue exclusion): increased thymocyte viability
[20]; high concentrations, no IR
  p53 level and cleaved PARP, compound alone: caused p53 accumulation
[20]; no IR
  Thymocyte viability with compound alone (trypan blue exclusion): did not lose viability
[21]; data not shown
  p53 or PARP cleavage in the thymus of treated animals (western blot): did not reveal increase of p53 or PARP cleavage
[21]; single i.p. injection of 80 μg, 8 Gy
  Body weight after irradiation: did not prevent body weight loss
[21]; single i.p. injection of 80 μg, 8 Gy, 40-day observation
  Survival after irradiation: statistically significant improvement in survival
[22]
  p53 sensitivity to trypsin digestion: did not change sensitivity to trypsin digestion
[23]
  Crosslinking banding pattern of dimer and tetramer, wt p53: detected changes in the banding pattern
[24]
  Crosslinking pattern of R175H conformational mutant: did not affect the crosslinking pattern
[25]
  Oligomer formation of HA-p53 and FLAG-p53: did not inhibit oligomer formation
[26]
  p21 induction and p53 level in H1299-p53-A138V: inhibited p21 induction without changing p53 level
[27]
  p53 accumulation and p21 expression in SJSA versus U2OS: much weaker p53 accumulation and p21 expression
[28]
  Induction of p21 and MDM2 in p53-null cells: did not induce p21 and MDM2
[29]
  Binding to G-quadruplex DNA structures: binds G-quadruplex DNA structures
[30]
  Transcription of RET oncogene: inhibits the transcription of RET oncogene

## Cc1ccc(C(=O)Cn2c3c(sc2=N)CCCC3)cc1 [PFTα, Pifithrin-α, reference compound]
[6]
  Inhibition of p53 DNA binding in oligonucleotide pull down: had no effect
[8]
  Effect on ZF1-Nluc/ZF2-Cluc complementation readout: inhibited
[31]
  Effect on activity of full-length luciferase: inhibited

— paper PMC7398576 (Oncogene, 2020)
